Measured values: ChEMBL document CHEMBL2177064, “Discovery and optimization of a novel spiropyrrolidine inhibitor of β-secretase (BACE1) through fragment-based drug design” (J Med Chem, 2012)

Columns and labels:
[1] = Intrinsic clearance in human liver microsomes assessed per mg of protein; type: ADME, Microsome; conditions: read-out: CLH
[2] = Permeability from basal to apical side of RRCK cells at 2 uM; type: ADME, cell-based, Canis lupus familiaris, MDCKII-LE; conditions: dog, MDCK; read-out: permeability
Summary of the method: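 Basal→apical transfer rate of test compound at 2 μM across contiguous RRCK cell monolayers, quantified by MS.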

[3] = Permeability from apical to basal side of MDCK cells; type: ADME, cell-based, Canis lupus familiaris; conditions: dog, read-out: permeability
Summary of the method: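 Test compound applied at 2 μM to contiguous cell monolayers. Apical-to-basal transfer rate quantified by mass spectrometry.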

Work on O=C1Nc2ccccc2[C@@]12CN[C@@H](CNCc1cccc(C(F)(F)F)c1)C2 yielded a microsomal CLint [1] of 94.8 µL/min/mg.
Compound N#Cc1ccc(COC(=O)[C@H]2C[C@]3(CN2)C(=O)Nc2ccccc23)cc1 has a Papp B→A at 2 µM [2] of 18.4 ×10⁻⁶ cm/s.
In the case of O=C(OCc1ccccc1)[C@H]1C[C@]2(CN1)C(=O)Nc1ccccc12, the Papp B→A at 2 µM [2] is reported as 30.4 ×10⁻⁶ cm/s.
With O=C(OCc1ccc(Br)cc1)[C@H]1C[C@]2(CN1)C(=O)Nc1ccccc12 the Papp B→A at 2 µM [2] was 7.11 ×10⁻⁶ cm/s.
CN(C(=O)[C@H]1C[C@]2(CN1)C(=O)Nc1ccccc12)C1CCOCC1 showed a microsomal CLint [1] of less than 8 µL/min/mg and a Papp B→A at 2 µM [2] of 2.92 ×10⁻⁶ cm/s.
Compound N#Cc1ccc(COC(=O)[C@H]2C[C@]3(CN2)C(=O)Nc2ccccc23)cc1Br has a Papp B→A at 2 µM [2] of 10.2 ×10⁻⁶ cm/s.
O=C(OC1CCOCC1)[C@H]1C[C@]2(CN1)C(=O)Nc1ccccc12 showed a Papp B→A at 2 µM [2] of 25 ×10⁻⁶ cm/s.
In the case of O=C1Nc2ccccc2[C@@]12CN[C@@H](CNCc1ccccc1)C2, the microsomal CLint [1] is reported as 76.7 µL/min/mg and the Papp B→A at 2 µM [2] is reported as 13.5 ×10⁻⁶ cm/s.
O=C1Nc2ccccc2[C@]12CCNC2 gave a Papp A→B [3] of 12.2 ×10⁻⁶ cm/s.
In the case of O=C1Nc2ccccc2[C@@]12CN[C@@H](c1ccccc1)C2 (racemic), the microsomal CLint [1] is reported as 16.6 µL/min/mg and the Papp B→A at 2 µM [2] is reported as 29.6 ×10⁻⁶ cm/s.
COC(=O)N1CCC(OC(=O)[C@H]2C[C@]3(CN2)C(=O)Nc2ccccc23)CC1 gave a Papp B→A at 2 µM [2] of 20.9 ×10⁻⁶ cm/s.
Compound COC(=O)[C@H]1C[C@]2(CN1)C(=O)Nc1ccccc12 has a Papp B→A at 2 µM [2] of 29.5 ×10⁻⁶ cm/s.
N#CC1(OC(=O)[C@H]2C[C@]3(CN2)C(=O)Nc2ccccc23)CCCCC1 showed a Papp B→A at 2 µM [2] of 22.7 ×10⁻⁶ cm/s.
For O=C1Nc2ccccc2[C@@]12CN[C@@H](COCc1ccccc1)C2, the microsomal CLint [1] was 24.7 µL/min/mg and the Papp B→A at 2 µM [2] was 23.9 ×10⁻⁶ cm/s.
O=C(OC1CCS(=O)(=O)c2ccc(Br)cc21)[C@H]1C[C@]2(CN1)C(=O)Nc1ccccc12 (mixture of isomers) gave a Papp B→A at 2 µM [2] of 49.1 ×10⁻⁶ cm/s.
Work on CN(C)C(=O)[C@H]1C[C@]2(CN1)C(=O)Nc1ccccc12 yielded a microsomal CLint [1] of less than 8 µL/min/mg.
Work on O=C(NCc1ccccc1)[C@H]1C[C@]2(CN1)C(=O)Nc1ccccc12 yielded a microsomal CLint [1] of 15 µL/min/mg.
CNC(=O)[C@H]1C[C@]2(CN1)C(=O)Nc1ccccc12 gave a microsomal CLint [1] of 14.3 µL/min/mg and a Papp B→A at 2 µM [2] of 4.86 ×10⁻⁶ cm/s.
With O=C1Nc2ccccc2[C@@]12CN[C@@H](CCCc1ccccc1)C2 the microsomal CLint [1] was 91.3 µL/min/mg and the Papp B→A at 2 µM [2] was 11.4 ×10⁻⁶ cm/s.
